Results on 6 compounds are retold here after ChEMBL document CHEMBL1131270, “Fluorescent probes for adenosine receptors: synthesis and biology of N6-dansylaminoalkyl-substituted NECA derivatives” (Bioorg Med Chem Lett, 1998).

The structures appear in SMILES notation. Bounds are passed on as bounds.

For one assay, the target named is T1, Adenosine receptor A3 (Rattus norvegicus, UniProt P28647).
T1 sequence (P28647 whole entry): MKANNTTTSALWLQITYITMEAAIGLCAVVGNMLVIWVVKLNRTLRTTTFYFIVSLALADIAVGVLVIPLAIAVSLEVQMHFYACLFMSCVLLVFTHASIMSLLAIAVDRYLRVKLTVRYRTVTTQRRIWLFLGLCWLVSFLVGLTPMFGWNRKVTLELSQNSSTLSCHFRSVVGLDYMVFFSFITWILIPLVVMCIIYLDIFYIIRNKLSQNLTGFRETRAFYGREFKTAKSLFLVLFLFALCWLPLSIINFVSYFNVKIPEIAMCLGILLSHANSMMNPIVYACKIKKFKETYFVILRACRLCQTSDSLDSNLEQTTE
Nature of the assay: Binding affinity for adenosine A3 receptor of rat testis membrane using [3H](R)-PIA. An outline of the steps:
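Rat testis membranes were labelled with [3H]-(R)-PIA for A3 binding, with 150 nM DPCPX present to block A1 receptors. Membrane preparation and assay followed an earlier published method. IC50 values were converted to Ki by Cheng–Prusoff and reported as mean ± S.E. of three experiments.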

In a further assay the target is Adenosine A2 receptor (Rattus norvegicus, UniProt P29276+P30543). The assay can be described thus: Binding affinity for adenosine A2 receptor of rat striatal membrane using [3H]CGS-21680. An outline of the steps:
(§1)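 Competition binding on rat membrane preparations: cerebral cortex for A1 with [3H]-CHA, striatum for A2 with [3H]-CGS 21680. Membrane preparation and assay followed an earlier published method. IC50 values were converted to Ki with the Cheng–Prusoff equation and reported as mean ± S.E. of three experiments.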

A further assay concerns the target T2, Adenosine receptor A1 (Rattus norvegicus, UniProt P25099).
T2 sequence (P25099 whole entry): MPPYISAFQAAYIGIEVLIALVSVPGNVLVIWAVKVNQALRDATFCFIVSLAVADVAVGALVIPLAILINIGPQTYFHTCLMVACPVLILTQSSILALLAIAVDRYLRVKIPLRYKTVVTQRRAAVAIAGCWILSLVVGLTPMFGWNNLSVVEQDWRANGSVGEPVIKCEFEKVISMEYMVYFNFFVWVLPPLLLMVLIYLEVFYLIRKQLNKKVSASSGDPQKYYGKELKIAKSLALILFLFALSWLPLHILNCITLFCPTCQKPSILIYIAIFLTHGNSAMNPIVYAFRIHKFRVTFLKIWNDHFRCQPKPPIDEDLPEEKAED
The assay can be described thus: Binding affinity for adenosine A1 receptor of rat cerebral cortex membrane using [3H]CHA. The class given is tissue-based. An outline of the steps:
as §1

In general, Ki refers to a dissociation constant, usually derived from enzyme kinetics or from competition with a known ligand. Lower therefore signals a stronger hold on the target. As to `CCNC(=O)[C@H]1OC(n2cnc3c(NCCCCCCCCCCCCNS(=O)(=O)c4cccc5c(N(C)C)cccc45)ncnc32)[C@H](O)[C@@H]1O` (stereo partly drawn), the Ki at Adenosine receptor A3 was 2500 nM; at Adenosine A2 receptor it was greater than 10000 nM; at Adenosine receptor A1, 3400 nM.

For `CCNC(=O)[C@H]1OC(n2cnc3c(NCCCNS(=O)(=O)c4cccc5c(N(C)C)cccc45)ncnc32)[C@H](O)[C@@H]1O` (stereo partly drawn), the results for the inhibitory constant (Ki) on Adenosine receptor A3, at Adenosine A2 receptor and on Adenosine receptor A1 were 1800 nM, 4300 nM and 42 nM, respectively.

With `CCNC(=O)[C@H]1OC(n2cnc3c(NCCCCNS(=O)(=O)c4cccc5c(N(C)C)cccc45)ncnc32)[C@H](O)[C@@H]1O` (stereo partly drawn), the Ki at Adenosine receptor A3 amounted to 2000 nM; on Adenosine A2 receptor it was 9500 nM; at Adenosine receptor A1 it was 70 nM.

Regarding `CCNC(=O)[C@H]1OC(n2cnc3c(NCCCCCCCCCCNS(=O)(=O)c4cccc5c(N(C)C)cccc45)ncnc32)[C@H](O)[C@@H]1O` (stereo partly drawn), the inhibitory constant (Ki) on Adenosine receptor A3 was 1100 nM; at Adenosine A2 receptor it was greater than 10000 nM; at Adenosine receptor A1 it was 234 nM.

In the case of `CCNC(=O)[C@H]1OC(n2cnc3c(NCCCCCCCCNS(=O)(=O)c4cccc5c(N(C)C)cccc45)ncnc32)[C@H](O)[C@@H]1O` (stereo partly drawn), the Ki at Adenosine receptor A3 was 252 nM; at Adenosine A2 receptor, greater than 10000 nM; at Adenosine receptor A1, 111 nM.

Take `CCNC(=O)[C@H]1OC(n2cnc3c(NCCCCCCNS(=O)(=O)c4cccc5c(N(C)C)cccc45)ncnc32)[C@H](O)[C@@H]1O` (stereo partly drawn): the inhibition constant (Ki) came out at 3600 nM at Adenosine receptor A3, 4300 nM on Adenosine A2 receptor and 27 nM at Adenosine receptor A1.
